CHRM4 PAM – human M4 muscarinic receptor positive allosteric modulators, primary screen, CHO-K1 cells, Fluo-8 calcium fluorescence; 0.4% of 360,000 active; Muscarinic acetylcholine receptor M4 (Homo sapiens), P08173; CHO-K1 hM4/Gqi5, ACh EC20; 0% = ACh EC20, 100% = maximal ACh; activation, % at 3 µM;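 active = activation above its plate's cutoff, the mean activation of sample wells plus 3 SD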
Target sequence (P08173 whole entry, looked up): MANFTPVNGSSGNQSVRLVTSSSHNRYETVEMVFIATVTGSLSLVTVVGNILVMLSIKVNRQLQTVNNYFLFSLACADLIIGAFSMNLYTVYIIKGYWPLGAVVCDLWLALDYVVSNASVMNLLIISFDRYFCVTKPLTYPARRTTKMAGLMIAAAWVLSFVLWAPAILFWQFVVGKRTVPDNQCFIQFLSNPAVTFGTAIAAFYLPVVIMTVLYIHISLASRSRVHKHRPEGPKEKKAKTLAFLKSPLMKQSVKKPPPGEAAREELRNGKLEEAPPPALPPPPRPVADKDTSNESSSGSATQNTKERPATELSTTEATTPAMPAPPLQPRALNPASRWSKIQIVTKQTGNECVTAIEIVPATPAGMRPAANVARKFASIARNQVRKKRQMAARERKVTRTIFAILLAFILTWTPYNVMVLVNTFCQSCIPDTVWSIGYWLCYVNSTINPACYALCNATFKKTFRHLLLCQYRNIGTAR
CHRM4 antagonist – human M4 muscarinic receptor antagonists, primary screen, CHO cells, Fluo-8 calcium fluorescence; Muscarinic acetylcholine receptor M4 (Homo sapiens), P08173; CHO-hM4 cells, ACh EC80; inhibition, % at 3 µM; 0.73% of 360,000 active; AID 624125, 2012;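 active = inhibition above its plate's cutoff, the mean inhibition of sample wells plus 3 SD, cut at about 27% in these data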;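 also: 0% = acetylcholine EC80 with DMSO and 100% = DMSO without agonist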
CHRM5 antagonist – human M5 muscarinic receptor antagonists, primary screen, CHO cells, Fluo-8 calcium fluorescence | inhibition, % at 3 µM | Muscarinic acetylcholine receptor M5 (Homo sapiens), P08912 | AID 624040, 2012 | 0.59% of 360,000 active | CHO-hM5 cells, ACh EC80;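 active = inhibition above a per-plate cutoff, the mean of that plate's test compounds plus 3 SD, cut at about 27% in these data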;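 also: 0% = acetylcholine EC80 with DMSO and 100% = DMSO without agonist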
CHRM5 PAM – human M5 muscarinic receptor positive allosteric modulators, primary screen, CHO-K1 cells, Fluo-8 calcium fluorescence; Muscarinic acetylcholine receptor M5 (Homo sapiens), P08912; CHO-K1 hM5, ACh EC20 PAM; 0% = ACh EC20, 100% = ACh EC100; activation, % at 3 µM; 0.3% of 360,000 active;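 active = activation above the run cutoff, the mean activation of all test compounds plus 3 SD, cut at about 18% in these data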
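Assay system: CHO-K1 hM5 cells. Also added: acetylcholine at EC20 concentration, added after compound. Dosing: 3 µM, single dose. Times: compound preincubation 140 s before EC20 acetylcholine addition. Signal: Fluo-8 calcium fluorescence. Measure: % activation relative to EC20 and EC100 ACh responses. Repeats: singlicate, one well per test compound.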
CHRM5 agonist – human M5 muscarinic receptor agonists, primary screen, CHO-K1 cells, Fluo-8 calcium fluorescence | CHO-K1 hM5 cells; 0% DMSO wells, 100% maximal acetylcholine response | activation, % at 3 µM | AID 624037, 2012 | 0.19% of 360,000 active;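 active = activation above the run's mean over test compounds plus 3 SD, cut at about 23% in these data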;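 also: signal is peak over basal fluorescence ratio across the kinetic read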
CHRM4 agonist – human M4 muscarinic receptor agonists, primary screen, CHO-K1 cells, Fluo-8 calcium fluorescence; Muscarinic acetylcholine receptor M4 (Homo sapiens), P08173; CHO-K1 hM4/Gqi5; vehicle 0%, full acetylcholine response 100%; activation, % at 3 µM; 0.14% of 360,000 active;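 active = activation above the run mean over all test wells plus 3 SD, cut at about 32% in these data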;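 also: peak over basal fluorescence ratio per well then scaled between controls; 0% = DMSO wells and 100% = acetylcholine at EC100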
* marks the source's active call; other numbers are inactive results. In the library only some 1.8% were active in any assay of this set; here they are far more common.

SMILES	CHRM4 PAM	CHRM4 antagonist	CHRM5 antagonist	CHRM5 PAM	CHRM5 agonist	CHRM4 agonist
COCCNCCOc1ccccc1-c1ccccc1	2	-1	-11	19*	-11	2
Clc1ccc(C[n+]2csc3ccccc32)cc1	-8	9	9	15	18	0
CC1(c2ccccc2)CC(C)(C)N2C(=O)Cc3cccc1c32 (stereo not given)	-13	33*	6	-3	-8	-1
CCOC(=O)C1=C[C@@H](C2CCCCC2)N(S(=O)(=O)c2ccc([N+](=O)[O-])cc2)[C@H]1c1ccccc1	-12	17	3	-8	1	2
Cc1cccc(C)c1OCCCCN1CCNCC1	8	-9	5	4	0	3
COc1cc2nc(CN3CCN(S(=O)(=O)c4ccccc4[N+](=O)[O-])CC3)[nH]c(=O)c2cc1OC	-3	-1	2	-3	-1	4
Cc1ccc(SCC(=O)OCC(=O)N(C)C2CCS(=O)(=O)C2)cc1C (stereo not given)	5	5	-1	5	3	2
O=C(O)c1cc(-c2ccc(Cl)c(Cl)c2)n(-c2ccc(F)cc2)n1	5	-22	-8	1	-4	0
CN(C)CCCN1c2ccc(O)cc2Sc2ccc(Cl)cc21	-13	44*	56*	-20	-1	13
CCCCN1C2=NC(c3ccccc3)CN2c2ccccc21 (stereo not given)	-33	3	15	-12	-5	11
CCCCOc1ccc(N2CC(C(=O)NCc3ccco3)CC2=O)cc1 (stereo not given)	-5	0	7	-2	-1	0
Cc1cc(C)nc(/N=C(\N)N(Cc2ccccc2)Cc2ccccc2)n1	-22	39*	92*	-23	-9	6
CC(C)(C)n1nnnc1C(c1cccs1)N1CCN(C/C=C/c2ccccc2)CC1 (stereo not given)	-14	13	28*	-22	-8	-1
COCCNc1nnc(SCC(=O)NNC(=O)c2ccccc2)s1	19*	-13	-13	1	-6	4
COc1ccc(C(CC(=O)NCC(OC)OC)NS(=O)(=O)c2ccc(Cl)cc2)cc1 (stereo not given)	-2	-6	6	3	0	1
COc1ccc2c(c1)OC[C@H]1[C@H]2N2C(=O)c3cc(Br)ccc3NC(=O)[C@@]2(C)[C@H]1c1ccccc1	-11	16	1	-1	1	3
CC(=O)Nc1cccc(NC(=O)c2cc(-c3cccnc3)nc3ccc(Br)cc23)c1	-12	31*	16	-18	6	27
O=C(Nc1cccc(Br)c1)c1ccc2c(c1)SC1=NS(=O)(=O)CCN12	23*	-5	0	5	1	1
O=C(COC(=O)C1CC2C=CC1C2)Nc1cccc(S(=O)(=O)N2CCCCC2)c1 (stereo not given)	-15	3	13	-16	5	17
Cc1cc(NC(=O)c2cccc(S(=O)(=O)N3CCCCCC3)c2)no1	10	-5	-1	-3	3	2
O=C(COC(=O)c1cc2ccccc2cc1O)NCc1ccccc1	1	-6	-8	18*	7	2
Cc1[nH]c2ccccc2c1CCN(Cc1cccnc1)C(=S)NC(C)(C)C	-6	5	12	-4	-6	6
O=C(NCCc1ccccc1)C(=O)c1cn(CC(=O)N2CCCC2)c2ccccc12	7	5	27*	-10	-3	5
CCOc1ccc(/C=C/C(=O)c2c(O)c3ccccc3oc2=O)cc1	2	14	2	-1	-2	0
CCOC(=O)c1ccc(NC(=O)C2CCCN(S(=O)(=O)c3ccc(F)cc3)C2)cc1 (stereo not given)	-31	37*	32*	-22	0	22
SMILES	CHRM4 PAM	CHRM4 antagonist	CHRM5 antagonist	CHRM5 PAM	CHRM5 agonist	CHRM4 agonist
O=C(CCl)N1c2ccccc2Oc2ccc3ccccc3c21	-12	32*	23	-10	38*	48*
CC(OC(=O)c1cccc(S(=O)(=O)N2CCN(C)CC2)c1)C(=O)Nc1ccc(C(N)=O)cc1 (stereo not given)	5	-4	3	-9	3	0
CC1(C(=O)NNC(=O)c2cccc([N+](=O)[O-])c2)CC1Br (stereo not given)	16*	-16	-6	-2	0	1
CCOC(=O)c1c(C)noc1CP(=O)(c1ccccc1)c1ccccc1	18*	-3	-7	12	-9	1
CC(C)C(O)(C#CCN1CCCCC1)C(C)C	-6	1	31*	-19	-8	0
O=c1ccn(CCc2c[nH]c3ccccc23)c2c1CCCC2	15	6	2	11	5	3
C/C(=N\OCc1ccc(C#N)cc1)c1ccc(S(=O)(=O)N(C)C)cc1	-13	13	28*	-18	1	19
COc1cc(S(=O)(=O)NCc2ccncc2)ccc1Br	-3	-4	35*	-16	2	12
CCOc1ccc(NS(=O)(=O)c2ccc(C(=O)NCC(c3cccs3)N3CCOCC3)cc2)cc1 (stereo not given)	-8	8	5	-6	50*	39*
O=c1oc2ccccc2n1CCCCCn1c(=O)oc2ccccc21	-6	9	2	-6	-5	2
OCCNC(=S)NCCc1ccccc1	3	3	-9	7	-3	1
Cn1c(=O)n(Cc2ccccc2Cl)c2ccccc21	1	0	43*	-3	-3	-1
O=C1NC(=O)C2(N1)c1ccccc1-c1ccccc12	-1	-1	9	4	0	0
Cc1ccc2c(c1)sc[n+]2Cc1ccccc1	-2	21	10	21*	19	-1
CC[n+]1c(/C=C2\Sc3ccccc3N2C)ccc2cccc(C)c21	-9	26	38*	-14	3	8
CCOC(=O)C1CCC(CNCc2ccc(Cl)cc2)CC1 (stereo not given)	-14	42*	21	-15	-7	2
COC(=O)CC(NC(=S)NC(=O)c1ccccc1)c1ccc(Br)cc1 (stereo not given)	5	-14	10	-6	2	1
